In ChEMBL document CHEMBL1145867, “Muraymycins, novel peptidoglycan biosynthesis inhibitors: synthesis and SAR of their analogues” (2003):
In brackets after ≈: the same amount, converted by molar mass. Blank lines part the entries; values can stand above or below the compound they belong to. Activity calls are given as the source filed them. The calls are words filed in the database; no cut-off is given here.

What was measured:
Enterococcus sp. = experiment: In vitro antimicrobial activity against Enterococci; type: functional
In short: (§1)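 Broth microdilution per NCCLS guidance. Serial dilutions of each agent in microtiter plates are inoculated with each organism to 10⁵ CFU/mL and incubated 18–22 h at 35 C in ambient air. MIC is the lowest concentration giving complete growth inhibition, judged by the unaided eye.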

Bacteria = experiment: In vitro antimicrobial activity against gram-negative organisms (10); type: functional; in short: as §1
Staphylococcus sp. [1] = experiment: In vitro antimicrobial activity against Staphylococci; type: functional, staphyl ococcus species; in short: as §1
Staphylococcus aureus [2] = experiment: In vitro antimicrobial activity against Staphylococcu aureus GC 2216; type: functional; in short: as §1
[3] = The inhibitory activity of compound against MraY or MurG at 50 ug/mL; Inhibit
Escherichia coli [4] = experiment: In vitro antimicrobial activity against Escherichia coli GC 2214; type: functional; in short: as §1
Serratia marcescens = experiment: In vitro antimicrobial activity against Serratia marcescens GC 4077; type: functional; in short: as §1
Klebsiella pneumoniae = experiment: In vitro antimicrobial activity against Klebsiella pneumoniae GC 4534; type: functional; in short: as §1
Enterococcus faecalis [5] = experiment: In vitro antimicrobial activity against Enterococcus faecalis GC 4555; type: functional; in short: as §1
Candida albicans = experiment: In vitro antimicrobial activity against Candida albicans GC 3066; type: functional; in short: as §1
Staphylococcus sp. [6] = experiment: In vitro antimicrobial activity against CNS GC 4547; type: functional; in short: as §1
Staphylococcus sp. [7] = experiment: In vitro antimicrobial activity against CNS GC 4538; type: functional; in short: as §1
[8] = The inhibitory activity of compound against MraY or MurG at 6.25 ug/mL; No Inhibition
Staphylococcus aureus [9] = experiment: In vitro antimicrobial activity against Staphylococcu aureus GC 1131; type: functional
In short: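 Broth dilution per NCCLS recommendations. Serial dilutions in microtiter plates inoculated to 10⁵ CFU/mL, then incubated 18–22 h at 35 C in ambient air. MIC taken as the lowest concentration giving complete growth inhibition by unaided eye.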

Escherichia coli [10] = experiment: In vitro antimicrobial activity against Escherichia coli GC 4559; type: functional; in short: as §1
Enterococcus faecalis [11] = experiment: In vitro antimicrobial activity against Enterococcus faecalis GC 2242; type: functional; in short: as §1
Staphylococcus aureus [12] = experiment: In vitro antimicrobial activity against Staphylococcu aureus GC 4536; type: functional; in short: as §1
Escherichia coli [13] = experiment: In vitro antimicrobial activity against Escherichia coli GC 4560; type: functional; in short: as §1
[14] = The inhibitory activity of compound against MraY or MurG at 25 ug/mL; No Inhibition
Pseudomonas aeruginosa [15] = experiment: In vitro antimicrobial activity against Pseudomonas aeruginosa GC 4532; type: functional; in short: as §1
Enterobacter cloacae = experiment: In vitro antimicrobial activity against Enterobacter cloacae GC 3783; type: functional; in short: as §1
Escherichia coli [16] = experiment: In vitro antimicrobial activity against Escherichia coli GC 3226; type: functional; in short: as §1
[17] = The inhibitory activity of compound against MraY or MurG at 100 ug/mL; Inhibit
Enterococcus faecalis [18] = experiment: In vitro antimicrobial activity against Enterococcus faecalis GC 842; type: functional; in short: as §1
Pseudomonas aeruginosa [19] = experiment: In vitro antimicrobial activity against Pseudomonas aeruginosa GC 2214; type: functional; in short: as §1
Morganella morganii = experiment: In vitro antimicrobial activity against Morganella morganii GC 4531; type: functional; in short: as §1
[20] = The inhibitory activity of compound against MraY or MurG at 12.5 ug/mL; No Inhibition
[21] = The inhibitory activity of compound against MraY or MurG at 50 ug/mL; No Inhibition
[22] = The inhibitory activity of compound against MraY or MurG at 100 ug/mL; No Inhibition

Compound: COc1ccc(Cn2c(=O)ccn([C@@H]3OC([C@H](O)[C@H](NCCCNC(=O)[C@@H](CC(C)C)NC(=O)[C@H](CCC/N=C(\N)N[N+](=O)[O-])NC(=O)N[C@H](C(=O)OCc4ccccc4)C(C)C)C(=O)O)[C@@H](O)[C@H]3O)c2=O)cc1 (stereo not given in full)
MIC (Enterococcus sp.): > 128 µg/mL
MIC (Bacteria): > 128 µg/mL
MIC (Staphylococcus sp. [1]): > 128 µg/mL

MIC (Enterococcus sp.): 64 µg/mL (≈ 48.7 µM)
MIC (Bacteria): 64 µg/mL (≈ 48.7 µM)
MIC (Staphylococcus sp. [1]): 128 µg/mL (≈ 97.4 µM)
Compound: COc1ccc(Cn2c(=O)ccn([C@@H]3OC([C@H](O)[C@H](NCCCNC(=O)[C@H](NC(=O)[C@H](CCC/N=C(\N)N[N+](=O)[O-])NC(=O)N[C@H](C(=O)OCc4ccccc4)C(C)C)C(C)O)C(=O)OC(C)(C)C)[C@@H](O[Si](C)(C)C(C)(C)C)[C@H]3O[Si](C)(C)C(C)(C)C)c2=O)cc1 (stereo not given in full)

MIC (Staphylococcus aureus [2]): 8 µg/mL (≈ 7.68 µM)
Inhibitory activity [3]: Inhibit
MIC (Escherichia coli [4]): 128 µg/mL (≈ 123 µM)
MIC (Serratia marcescens): 128 µg/mL (≈ 123 µM)
MIC (Klebsiella pneumoniae): > 128 µg/mL
MIC (Enterococcus faecalis [5]): 8 µg/mL (≈ 7.68 µM)
MIC (Candida albicans): > 128 µg/mL
MIC (Enterococcus sp.): 8 µg/mL (≈ 7.68 µM)
MIC (Staphylococcus sp. [6]): 16 µg/mL (≈ 15.4 µM)
MIC (Staphylococcus sp. [7]): 8 µg/mL (≈ 7.68 µM)
MIC (Staphylococcus sp. [7]; Staphylococcus sp., read-out: MIC): 8 µg/mL (≈ 7.68 µM)
Inhibitory activity [8]: inactive
MIC (Staphylococcus aureus [9]): 4 µg/mL (≈ 3.84 µM)
MIC (Escherichia coli [10]): > 128 µg/mL
MIC (Enterococcus faecalis [11]): 8 µg/mL (≈ 7.68 µM)
MIC (Staphylococcus aureus [12]): 8 µg/mL (≈ 7.68 µM)
MIC (Escherichia coli [13]): 8 µg/mL (≈ 7.68 µM)
Inhibitory activity [14]: inactive
MIC (Pseudomonas aeruginosa [15]): > 128 µg/mL
MIC (Enterobacter cloacae): > 128 µg/mL
MIC (Escherichia coli [16]): 128 µg/mL (≈ 123 µM)
Inhibitory activity [17]: Inhibit
MIC (Enterococcus faecalis [18]): 8 µg/mL (≈ 7.68 µM)
MIC (Pseudomonas aeruginosa [19]): > 128 µg/mL
MIC (Bacteria): 128 µg/mL (≈ 123 µM)
MIC (Morganella morganii): 128 µg/mL (≈ 123 µM)
MIC (Staphylococcus sp. [1]): 4 µg/mL (≈ 3.84 µM)
Inhibitory activity [20]: inactive
Compound: COc1ccc(Cn2c(=O)ccn([C@@H]3OC([C@H](O)[C@H](NCCCNC(=O)[C@H](N)CCCCNC(=O)OCc4ccccc4)C(=O)OC(C)(C)C)[C@@H](O[Si](C)(C)C(C)(C)C)[C@H]3O[Si](C)(C)C(C)(C)C)c2=O)cc1 (stereo not given in full)

MIC (Enterococcus sp.): > 128 µg/mL
MIC (Bacteria): > 128 µg/mL
MIC (Staphylococcus sp. [1]): > 128 µg/mL
Compound: COc1ccc(Cn2c(=O)ccn([C@@H]3OC([C@H](O)[C@H](NCCCNC(=O)[C@@H](CC(C)C)NC(=O)[C@H](CCCN=C(N)N)NC(=O)N[C@H](C(=O)O)C(C)C)C(=O)OC(C)(C)C)[C@@H](O[Si](C)(C)C(C)(C)C)[C@H]3O[Si](C)(C)C(C)(C)C)c2=O)cc1 (stereo not given in full)

MIC (Enterococcus sp.): 64 µg/mL (≈ 69.4 µM)
MIC (Bacteria): > 128 µg/mL
MIC (Staphylococcus sp. [1]): > 128 µg/mL
Compound: CC(C)C(O)[C@@H](NC(=O)OCc1ccccc1)C(=O)NCCCN[C@H](C(=O)OC(C)(C)C)[C@@H](O)C1O[C@@H](n2ccc(=O)[nH]c2=O)[C@H](O[Si](C)(C)C(C)(C)C)[C@@H]1O[Si](C)(C)C(C)(C)C (stereo not given in full)

MIC (Enterococcus sp.): 128 µg/mL (≈ 119 µM)
MIC (Bacteria): > 128 µg/mL
MIC (Staphylococcus sp. [1]): 128 µg/mL (≈ 119 µM)
Compound: COc1ccc(Cn2c(=O)ccn([C@@H]3OC([C@H](O)[C@H](NCCCNC(=O)[C@@H](CCc4ccccc4)NC(=O)OCc4ccccc4)C(=O)OC(C)(C)C)[C@@H](O[Si](C)(C)C(C)(C)C)[C@H]3O[Si](C)(C)C(C)(C)C)c2=O)cc1 (stereo not given in full)

MIC (Enterococcus sp.): 128 µg/mL (≈ 211 µM)
MIC (Bacteria): > 128 µg/mL
MIC (Staphylococcus sp. [1]): > 128 µg/mL
Compound: COc1ccc(Cn2c(=O)ccn([C@@H]3OC([C@H](O)[C@H](NCCCNC(=O)[C@H](N)CC(C)C)C(=O)O)[C@@H](O)[C@H]3O)c2=O)cc1 (stereo not given in full)

Inhibitory activity [21]: inactive
MIC (Enterococcus sp.): > 128 µg/mL
Inhibitory activity [22]: inactive
Inhibitory activity [8]: inactive
Inhibitory activity [14]: inactive
MIC (Bacteria): > 128 µg/mL
MIC (Staphylococcus sp. [1]): > 128 µg/mL
Inhibitory activity [20]: inactive
Compound: COc1ccc(Cn2c(=O)ccn([C@@H]3OC([C@H](O)[C@H](NCCCNC(=O)[C@H](N)CCC(=O)OC(C)(C)C)C(=O)OC(C)(C)C)[C@@H](O[Si](C)(C)C(C)(C)C)[C@H]3O[Si](C)(C)C(C)(C)C)c2=O)cc1 (stereo not given in full)

Inhibitory activity [21]: inactive
MIC (Enterococcus sp.): > 128 µg/mL
Inhibitory activity [22]: inactive
Inhibitory activity [8]: inactive
Inhibitory activity [14]: inactive
MIC (Bacteria): > 128 µg/mL
MIC (Staphylococcus sp. [1]): > 128 µg/mL
Inhibitory activity [20]: inactive
Compound: COc1ccc(Cn2c(=O)ccn([C@@H]3OC([C@H](O)[C@H](NCCCNC(=O)[C@H](N)CCc4ccccc4)C(=O)OC(C)(C)C)[C@@H](O[Si](C)(C)C(C)(C)C)[C@H]3O[Si](C)(C)C(C)(C)C)c2=O)cc1 (stereo not given in full)

MIC (Enterococcus sp.): 128 µg/mL (≈ 173 µM)
MIC (Bacteria): > 128 µg/mL
MIC (Staphylococcus sp. [1]): > 128 µg/mL
Compound: COc1ccc(Cn2c(=O)ccn([C@@H]3OC([C@H](O)[C@H](NCCCNC(=O)[C@@H](CC(C)C)NC(=O)OCc4ccccc4)C(=O)O)[C@@H](O)[C@H]3O)c2=O)cc1 (stereo not given in full)
